Results published in ChEMBL document CHEMBL1123985, “Oral absorption of cephalosporin antibiotics. 1. Synthesis, biological properties, and oral bioavailability of 7-(arylacetamido)-3-chloro cephalosporins in animals” (J Med Chem, 1988).
Values after ≈ are worked out from the molar mass of the structure shown.

Assays:
Staphylococcus aureus [1] = test: Minimum inhibitory concentration against 3055 strain of Staphylococcus aureus
[2] = Minimum inhibitory concentration against sens CL strain of Haemophilus influenzae; type: functional
Streptococcus pyogenes [3] = test: Minimum inhibitory concentration against Streptococcus pyogenes C203; type: functional
Staphylococcus aureus [4] = test: Minimum inhibitory concentration against V41 strain of Staphylococcus aureus; type: functional
Escherichia coli = test: Minimum inhibitory concentration against EC14 strain Escherichia coli; type: functional
Streptococcus pneumoniae [5] = test: Minimum inhibitory concentration against park strain of Streptococcus pneumoniae
Streptococcus pneumoniae [6] = test: Minimum inhibitory concentration against Park strain of Streptococcus pneumoniae
Staphylococcus aureus [7] = test: Minimum inhibitory concentration against X1.1 strain of Staphylococcus aureus; type: functional
[8] = tested on: Staphylococcus epidermidis; test: Minimum inhibitory concentration against Epil strain of Staphylococcus epidermidis; type: functional
Staphylococcus aureus [9] = test: Minimum inhibitory concentration against S13E strain of Staphylococcus aureus; type: functional
Salmonella = test: Minimum inhibitory concentration against X514 strain of Salmonella; type: functional
[10] = Minimum inhibitory concentration against res 76 strain of Haemophilus influenzae; type: functional
[11] = Minimum inhibitory concentration against N9 strain of Shigella sonnei; type: functional
Streptococcus pyogenes [12] = test: Minimum inhibitory concentration against C203 strain of Streptococcus pyogenes
[13] = Oral bioavailability in mouse; type: ADME, organism-based; details: in vivo
How it was run: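 Male Cox mice given water and liquid diet overnight; 20 mg/kg in saline (2 mg/mL) sc or orally; urine from collection cages plus bladder contents over 2 h; activity by agar well assay with Bacillus subtilis ATCC 6633. Bioavailability from percent dose excreted in urine after oral vs parenteral dosing.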

Klebsiella aerogenes = test: Minimum inhibitory concentration against EB17 strain of Enterobacter aerogenes; type: functional
[14] = tested on: Staphylococcus epidermidis; test: Minimum inhibitory concentration against 222 strain of Staphylococcus epidermidis; type: functional
Klebsiella pneumoniae = test: Minimum inhibitory concentration against X68 strain of Klebsiella pneumoniae; type: functional
Streptococcus pyogenes [15] = test: Minimum inhibitory concentration against C203 strain of Streptococcus pyogenes; remark: listed apart in the source
[16] = Dose in urine (24-h urine excretion) in female mongrel dogs after oral administration of single 15 mg/kg dose; type: ADME, organism-based, Canis lupus familiaris; design: dose 15 mg/kg, route oral; details: dog
How it was run: (§1)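 Female mongrel dogs (n=6), bladder catheter; urine collected at intervals after single 15 mg/kg iv or oral solution dose, frozen; antibiotic activity by disk-plate agar diffusion against E. coli MB 3804 with standards in pH 6.0 buffer; percent of dose recovered in urine.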

[17] = Oral bioavailability in dog (female mongrel); type: ADME, organism-based, Canis lupus familiaris; details: in vivo
How it was run: (§2)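 Six female mongrel dogs (14-23 kg) fasted overnight, bladder catheterized; single 15 mg/kg solution doses by stomach tube (in water, total 500 mL) or cephalic vein (saline or pH 6.0 NaCl/phosphate/acetate buffer). Plasma sampled at intervals; activity by disk-plate agar diffusion against E. coli MB 3804, standards in dog serum or buffer. AUC μg min/mL, mean ± SEM; BA from iv vs po AUC and urinary recovery.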

[18] = Area under plasma concentration vs time curve observed in Rhesus monkeys after, iv administration of single 30 mg/kg dose; type: ADME, organism-based, Macaca mulatta; design: dose 30 mg/kg, route intravenous; details: rhesus monkey
How it was run: (§3)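 Rhesus monkeys, adult males, six animals per compound, each given drug orally and iv; fasted overnight. Single 30 mg/kg solution doses, by nasogastric tube (in water) or saphenous vein (in isotonic lactated Ringer). Plasma sampled at intervals, frozen at -70 °C, antibacterial activity by microbiological assay. AUC in μg min/mL; oral bioavailability from oral vs iv AUC.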

[19] = Dose in urine (24-h urine excretion) in female mongrel dogs after iv administration of single 15 mg/kg dose; type: ADME, organism-based, Canis lupus familiaris; design: dose 15 mg/kg, route intravenous; details: dog
How it was run: as §1

Canis familiaris [20] = test: Area under plasma concentration vs time curve observed in female mongrel dogs after, iv administration of single 15 mg/kg dose; type: ADME, organism-based, Canis lupus familiaris; design: dose 15 mg/kg, route intravenous; details: dog, in vivo
How it was run: as §2

Canis familiaris [21] = test: Area under plasma concentration vs time curve observed in female mongrel dogs after, oral administration of single 15 mg/kg dose; type: ADME, organism-based, Canis lupus familiaris; design: dose 15 mg/kg, route oral; details: dog, in vivo
How it was run: as §2

[22] = Oral bioavailability in Rhesus monkey; type: ADME, organism-based, Macaca mulatta; details: in vivo
How it was run: as §3

[23] = Area under plasma concentration vs time curve observed in Rhesus monkeys after oral administration of single 30 mg/kg dose; type: ADME, organism-based, Macaca mulatta; design: dose 30 mg/kg, route oral; details: rhesus monkey
How it was run: as §3

Row | Structure (SMILES) | MIC (Staphylococcus aureus [1]) | MIC [2] | MIC (Streptococcus pyogenes [3]) | MIC (Staphylococcus aureus [4]) | MIC (Escherichia coli) | MIC (Streptococcus pneumoniae [5]) | MIC (Streptococcus pneumoniae [6]) | MIC (Staphylococcus aureus [7]) | MIC [8] | MIC (Staphylococcus aureus [9]) | MIC (Salmonella) | MIC [10] | MIC [11] | MIC (Streptococcus pyogenes [12]) | bioavailability [13] | MIC (Klebsiella aerogenes) | MIC [14] | MIC (Klebsiella pneumoniae) | also measured
1 | C=CC1=C(C(=O)O)N2C(=O)[C@@H](NC(=O)COc3ccccc3)[C@H]2SC1 | 0.25 µg/mL (≈ 0.694 µM) | 4 µg/mL (≈ 11.1 µM) | 0.125 µg/mL (≈ 0.347 µM) | 16 µg/mL (≈ 44.4 µM) | > 128 µg/mL | 0.25 µg/mL (≈ 0.694 µM) | 0.125 µg/mL (≈ 0.347 µM) | 0.25 µg/mL (≈ 0.694 µM) | 8 µg/mL (≈ 22.2 µM) | 16 µg/mL (≈ 44.4 µM) | > 128 µg/mL | 1 µg/mL (≈ 2.77 µM) | > 128 µg/mL | 0.125 µg/mL (≈ 0.347 µM) | 36% | > 128 µg/mL | 0.5 µg/mL (≈ 1.39 µM) | > 128 µg/mL | 
2 | COC1=C(C(=O)O)N2C(=O)[C@@H](NC(=O)Cc3csc(N)n3)[C@H]2SC1 |  | 8 µg/mL (≈ 21.6 µM) | 0.5 µg/mL (≈ 1.35 µM) | 32 µg/mL (≈ 86.4 µM) | 8 µg/mL (≈ 21.6 µM) |  | 2 µg/mL (≈ 5.4 µM) | 8 µg/mL (≈ 21.6 µM) | 128 µg/mL (≈ 346 µM) | > 128 µg/mL | 2 µg/mL (≈ 5.4 µM) | 8 µg/mL (≈ 21.6 µM) | 32 µg/mL (≈ 86.4 µM) |  | < 5% | 32 µg/mL (≈ 86.4 µM) | 32 µg/mL (≈ 86.4 µM) | 8 µg/mL (≈ 21.6 µM) | 
3 | COCC1=C(C(=O)O)N2C(=O)[C@@H](NC(=O)COc3ccccc3)[C@H]2SC1 |  | 2 µg/mL (≈ 5.29 µM) | 0.06 µg/mL (≈ 0.159 µM) | 0.5 µg/mL (≈ 1.32 µM) | > 128 µg/mL |  | 0.125 µg/mL (≈ 0.33 µM) | 0.25 µg/mL (≈ 0.661 µM) | 0.5 µg/mL (≈ 1.32 µM) | 32 µg/mL (≈ 84.6 µM) | > 128 µg/mL | 2 µg/mL (≈ 5.29 µM) | > 128 µg/mL |  | 19% | > 128 µg/mL | 0.25 µg/mL (≈ 0.661 µM) | > 128 µg/mL | 
4 | CC1=C(C(=O)O)N2C(=O)[C@@H](NC(=O)[C@H](N)c3ccccc3)[C@H]2SC1 [CEPHALEXIN ANHYDROUS] | 1 µg/mL (≈ 2.88 µM) |  |  |  |  | 4 µg/mL (≈ 11.5 µM) |  |  |  |  |  |  |  |  |  |  |  |  | MIC (Streptococcus pyogenes [15]): 0.5 µg/mL (≈ 1.44 µM)
5 | O=C(Cc1ccc(O)cc1)N[C@@H]1C(=O)N2C(C(=O)O)=C(Cl)CS[C@H]12 |  | 2 µg/mL (≈ 5.42 µM) | 0.125 µg/mL (≈ 0.339 µM) | 16 µg/mL (≈ 43.4 µM) | 32 µg/mL (≈ 86.8 µM) |  | 0.25 µg/mL (≈ 0.678 µM) | 2 µg/mL (≈ 5.42 µM) | 8 µg/mL (≈ 21.7 µM) | 128 µg/mL (≈ 347 µM) | 8 µg/mL (≈ 21.7 µM) | 2 µg/mL (≈ 5.42 µM) | 128 µg/mL (≈ 347 µM) |  | 14% | > 128 µg/mL | 2 µg/mL (≈ 5.42 µM) | 8 µg/mL (≈ 21.7 µM) | 
6 | O=C(Cc1csc2ccc(Cl)cc12)N[C@@H]1C(=O)N2C(C(=O)O)=C(Cl)CS[C@H]12 | 0.06 µg/mL (≈ 0.135 µM) | 1 µg/mL (≈ 2.26 µM) | 0.015 µg/mL (≈ 0.0338 µM) | 2 µg/mL (≈ 4.51 µM) | 64 µg/mL (≈ 144 µM) | 0.02 µg/mL (≈ 0.0451 µM) | 0.015 µg/mL (≈ 0.0338 µM) | 0.03 µg/mL (≈ 0.0677 µM) | 0.5 µg/mL (≈ 1.13 µM) | 2 µg/mL (≈ 4.51 µM) | 128 µg/mL (≈ 289 µM) | 0.25 µg/mL (≈ 0.564 µM) | 128 µg/mL (≈ 289 µM) | 0.03 µg/mL (≈ 0.0677 µM) |  | 128 µg/mL (≈ 289 µM) | 0.125 µg/mL (≈ 0.282 µM) | 128 µg/mL (≈ 289 µM) | 
7 | O=C(Cc1cccs1)N[C@@H]1C(=O)N2C(C(=O)O)=C(Cl)CS[C@H]12 | 0.5 µg/mL (≈ 1.39 µM) | 1 µg/mL (≈ 2.79 µM) | 0.125 µg/mL (≈ 0.348 µM) | 16 µg/mL (≈ 44.6 µM) | 4 µg/mL (≈ 11.1 µM) | 0.25 µg/mL (≈ 0.697 µM) | 0.125 µg/mL (≈ 0.348 µM) | 0.5 µg/mL (≈ 1.39 µM) | 2 µg/mL (≈ 5.57 µM) | 16 µg/mL (≈ 44.6 µM) | 2 µg/mL (≈ 5.57 µM) | 1 µg/mL (≈ 2.79 µM) | 32 µg/mL (≈ 89.2 µM) | 0.125 µg/mL (≈ 0.348 µM) | 44% | 64 µg/mL (≈ 178 µM) | 1 µg/mL (≈ 2.79 µM) | 2 µg/mL (≈ 5.57 µM) | dose excreted [16]: 17%; bioavailability [17]: 21%; AUC [18]: 43200 ng·h/mL; dose excreted [19]: 75%; AUC (Canis familiaris [20]): 75.3 µg·h/mL; AUC (Canis familiaris [21]): 930 µg·min/mL; bioavailability [22]: 13.1%; AUC [23]: 5670 ng·h/mL
8 | Cc1nc(CC(=O)N[C@@H]2C(=O)N3C(C(=O)O)=C(Cl)CS[C@H]23)cs1 |  |  |  |  |  |  | 1 µg/mL (≈ 2.67 µM) |  |  |  | 4 µg/mL (≈ 10.7 µM) |  | 64 µg/mL (≈ 171 µM) |  | 66% | > 128 µg/mL |  |  | 
